{"data": "Assay results collected from several papers", "CSF1R": "Macrophage colony-stimulating factor 1 receptor (CSF1R, Homo sapiens, UniProt P07333)", "CSF1R autoinhibited": "Macrophage colony-stimulating factor 1 receptor, autoinhibited (CSF1R, Homo sapiens, UniProt P07333)", "note": "Compare with care: the assays were run in different laboratories."}
{"SMILES": "COc1cc(Cl)c(C(=O)N[C@@H](CN[C@H]2CC[C@@H](N)CC2)Cc2ccc(C#N)cc2)cc1-c1ccc(CN[C@H](C)c2ccc(C)cc2)o1", "target": "CSF1R", "effect on": "enzyme activity", "mode": "inhibitor", "concentration": "1 µM", "quantity": "remaining activity", "result": "111%"}
{"SMILES": "CC(C)(O)[C@H]1CC[C@H](Nc2ccc3ncc(-c4cccc(C(F)(F)F)c4)n3n2)CC1", "target": "CSF1R", "effect on": "enzyme activity", "mode": "inhibitor", "concentration": "1 µM", "quantity": "remaining activity", "result": "89.7%"}
{"SMILES": "O=C(Nc1cnn(-c2csc(C(=O)NC3COC3)c2)c1)Nc1c(F)cccc1Cl", "target": "CSF1R", "effect on": "enzyme activity", "mode": "inhibitor", "concentration": "5 µM", "quantity": "remaining activity", "result": "98.9%"}
{"SMILES": "CCCOc1ccc(OC)c(F)c1C(=O)c1ccc(C(=O)N[C@@H]2CNC[C@H]2NC(=O)c2ccc3[nH]ncc3c2)cc1", "target": "CSF1R", "effect on": "enzyme activity", "mode": "inhibitor", "concentration": "10 µM", "quantity": "remaining activity", "result": "27%"}
{"SMILES": "c1ccc(-c2n[nH]c3c2oc2ccccc23)cc1", "target": "CSF1R", "effect on": "cell-free assay", "concentration": "0.5 µM", "quantity": "remaining signal", "result": "78.1%"}
{"SMILES": "CN(C)c1ncnc(-c2ccc3nc(Nc4cc(CN5CCN(C(=O)CC(F)(F)F)CC5)ccn4)[nH]c3c2)c1Cl", "target": "CSF1R", "effect on": "cell-free assay", "method": "competition with immobilised ligand", "concentration": "1 µM", "quantity": "remaining binding", "result": "100%"}
{"SMILES": "COc1cc2ncnc(Nc3ccc(F)c(Cl)c3)c2cc1OCCCN1CCOCC1", "target": "CSF1R", "effect on": "cell-free assay", "concentration": "0.5 µM", "quantity": "remaining signal", "result": "110%"}
{"SMILES": "CCN(CC)c1ccc(C2=NNC(=O)CC2C)cc1[N+](=O)[O-] (centres unmarked)", "target": "CSF1R", "effect on": "enzyme activity", "mode": "inhibitor", "concentration": "10 µM", "quantity": "remaining activity", "result": "114%"}
{"SMILES": "Cc1ccc(NC(=O)c2ccc(CN3CCN(C)CC3)cc2)cc1Nc1nccc(-c2cncc(-c3oncc3C)c2)n1", "target": "CSF1R", "effect on": "enzyme activity", "mode": "inhibitor", "concentration": "0.5 µM", "quantity": "remaining activity", "result": "≤ 50%"}
{"SMILES": "COc1cc2ncnc(Nc3ccc(Oc4ccccc4)c(C)c3C)c2cc1OC", "target": "CSF1R", "effect on": "enzyme activity", "mode": "inhibitor", "concentration": "1 µM", "quantity": "inhibition", "result": "8%"}
{"SMILES": "Cc1cc(NC(=O)c2cccc(S(F)(F)(F)(F)F)c2)cc(-n2ccn3nc(-c4cccnc4)cc23)c1", "target": "CSF1R autoinhibited", "effect on": "cell-free assay", "method": "competition with immobilised ligand", "concentration": "1 µM", "quantity": "remaining binding", "result": "89%"}
{"SMILES": "Cc1ccc(C(=O)NCc2ccsc2)cc1C#Cc1cn(C(C)C)c2ncnc(N)c12", "target": "CSF1R", "effect on": "enzyme activity", "mode": "inhibitor", "concentration": "1 µM", "quantity": "activity vs control", "result": "8%"}
{"SMILES": "O=C1CCc2cc(Nc3cc(OC4CCOCC4)c([N+](=O)[O-])cc3Cl)ccc2N1", "target": "CSF1R autoinhibited", "effect on": "cell-free assay", "method": "competition with immobilised ligand", "concentration": "1 µM", "quantity": "remaining binding", "result": "95%"}
{"SMILES": "CC(C)(C)c1nc(-c2cccc(NS(=O)(=O)c3c(F)cccc3F)c2F)c(-c2ccnc(N)n2)s1", "target": "CSF1R", "effect on": "enzyme activity", "mode": "inhibitor", "method": "radiometric", "concentration": "1 µM", "quantity": "remaining activity", "result": "109%"}
{"SMILES": "CO[C@@H](C)c1c(Nc2ccc([C@@H](N(C)C(=O)C3CCS(=O)(=O)CC3)C(F)(F)F)cc2)cnc2cc(Cl)nn12", "target": "CSF1R autoinhibited", "effect on": "cell-free assay", "method": "competition with immobilised ligand", "concentration": "1 µM", "quantity": "remaining binding", "result": "88%"}
{"SMILES": "N#CCCc1ccc2c(c1)-c1[nH]c3ccc([N+](=O)[O-])cc3c1CC(=O)N2", "target": "CSF1R", "effect on": "cell-free assay", "concentration": "0.5 µM", "quantity": "remaining signal", "result": "43.4%"}
{"SMILES": "CCC(=O)N[C@@H]1CC[C@H](C(=O)N(C)c2ccc(-c3nc4ccccc4o3)cc2)C1", "target": "CSF1R", "effect on": "cell-free assay", "method": "competition with immobilised ligand", "concentration": "1 µM", "quantity": "remaining binding", "result": "88%"}
{"SMILES": "CN(C)C1CCN(CC#Cc2nn(C3CCCC3)c3nc(NCc4ccccc4)ncc23)C1 (centres unmarked)", "target": "CSF1R", "effect on": "enzyme activity", "mode": "inhibitor", "method": "FRET", "concentration": "1 µM", "quantity": "inhibition", "result": "82%"}
{"SMILES": "C[C@H](c1ccnc(Nc2nc3ccc(-c4cc(N(C)C)ncn4)cc3[nH]2)c1)N1CCN(C(=O)CC(F)(F)F)CC1", "target": "CSF1R autoinhibited", "effect on": "cell-free assay", "method": "competition with immobilised ligand", "concentration": "0.1 µM", "quantity": "remaining binding", "result": "90%"}
{"SMILES": "Cc1ccc(NC(=O)c2ccc(C)c(C(F)(F)F)c2)cc1C#Cc1nn(C2CCC(O)CC2)c2ncnc(N)c12 (centres unmarked)", "target": "Macrophage colony-stimulating factor 1 receptor (CSF1R, Homo sapiens, UniProt P07333, Y969C)", "effect on": "cell-free assay", "concentration": "10 µM", "quantity": "remaining signal", "result": "13%"}
